Reference: ChEMBL document CHEMBL4680079, “Discovery of a Quinoline-4-carboxamide Derivative with a Novel Mechanism of Action, Multistage Antimalarial Activity, and Potent in Vivo Efficacy” (J Med Chem, 2016)
pEC50: −log10 of the molar value. ≈ marks a conversion by molar mass, not a printed value.

Assays:
[1] = test system: Plasmodium falciparum; assay: Antiplasmodial activity against chloroquine-sensitive Plasmodium falciparum 3D7 infected in human red blood cells assessed as growth inhibition by SYBR Green fluorescence assay; type: functional, organism-based, RBC; conditions: 3D7, Erythrocyte
Summary of the method: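 P. falciparum 3D7 grown in 5% human red cells in RPMI 1640 (pH 7.3) with 0.5% Albumax II, hypoxanthine and gentamicin at 37°C under 1% O₂/3% CO₂. Growth measured by SYBR green fluorescence (ex 485/em 528 nm), with mefloquine as assay control. EC50 calculated.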

[2] = Intrinsic clearance in CD1 mouse liver microsomes at 0.5 uM in presence of NADPH incubated upto 30 mins by UPLC-MS/MS analysis; type: ADME, Microsome; conditions: 0.5 h
Summary of the method: (§1)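 Compound at 0.5 μM incubated with female CD1 mouse, male Sprague-Dawley rat or pooled human liver microsomes (0.5 mg/mL, 50 mM potassium phosphate, pH 7.4). Reaction started with excess NADPH. Samples taken at 0-30 min, quenched in acetonitrile, analysed by UPLC-MS/MS. Verapamil used as control, single time course.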

[3] = Kinetic aqueous solubility of the compound by laser nephelometry; type: physicochemical; conditions: read-out: Kinetic_solubility
Summary of the method: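 Kinetic solubility measured by laser nephelometry. DMSO serial dilutions diluted into water to give final 100–5 μg/mL at 1.0% DMSO. Read immediately, in triplicate aliquots.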

[4] = Permeability of the compound at 10 uM incubated for 5 hrs by UPLC-MS/MS analysis based PAMPA method; type: ADME; conditions: read-out: permeability
Summary of the method: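 PAMPA run on a lipid-oil-lipid tri-layer filter at pH 7.4. Compound at 10 μM in PBS (DMSO ≤5%) in donor wells, PBS in acceptor wells, kept 5 h at room temperature. Both compartments quantified by UPLC-MS/MS. Data accepted only when recovery exceeded 70%.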

[5] = test system: Plasmodium berghei; assay: Antiplasmodial activity against Plasmodium berghei ANKA infected in NMRI mouse assessed as reduction in parasitemia at 10 mg/kg, po QD for 4 days; type: functional; design: scale not given: the % may be the effect or the level left; conditions: time 4 day
Summary of the method: (§2)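 Female NMRI mice (n=3 per group, randomized, not blinded) infected with GFP-transfected P. berghei ANKA. Oral dosing once daily for 4 days in 10% DMSO/40% PEG400/50% water or HPMC suspension vehicle. Parasitaemia measured by flow cytometry on blood collected 96 h after infection. Mice watched for toxicity over 4 h post-dose each day.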

[6] = test system: Plasmodium berghei; assay: Antiplasmodial activity against Plasmodium berghei ANKA infected in NMRI mouse assessed as survival days at 10 mg/kg, po QD for 4 days; type: functional; conditions: time 4 day
[7] = test system: Plasmodium berghei; assay: Antiplasmodial activity against Plasmodium berghei infected in NMRI mouse assessed as reduction in parasitemia at 3 mg/kg, po QD for 4 days; type: functional; design: scale not given: the % may be the effect or the level left; conditions: time 4 day; summary of the method: as §2
[8] = test system: Plasmodium berghei; assay: Antiplasmodial activity against Plasmodium berghei ANKA infected in NMRI mouse assessed as survival days at 3 mg/kg, po QD for 4 days; type: functional; conditions: time 4 day
[9] = test system: HepG2; assay: Antiproliferative activity against human HepG2 cells assessed as reduction in cell viability; type: cell-based
[10] = test system: MRC5; assay: Antiproliferative activity against human MRC5 cells assessed as reduction in cell viability after 68 hrs by resazurin dye based fluorescence assay; conditions: MRC5, 68 h
Summary of the method: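 MRC-5 fibroblasts plated overnight as monolayers, exposed to compound pre-diluted in MEM for 68 h. Resazurin then added (final 50 μM) for 3 h, fluorescence read at ex 528/em 590 nm. Signal converted to % inhibition against high- and no-inhibition controls. Plates accepted at Z' > 0.5.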

[11] = Intrinsic clearance in Sprague-Dawley rat liver microsomes at 0.5 uM in presence of NADPH incubated upto 30 mins by UPLC-MS/MS analysis; type: ADME, Microsome; conditions: 0.5 h; summary of the method: as §1
[12] = Intrinsic clearance in human liver microsomes at 0.5 uM in presence of NADPH incubated upto 30 mins by UPLC-MS/MS analysis; type: ADME, Microsome; conditions: 0.5 h; summary of the method: as §1
[13] = test system: Plasmodium berghei; assay: Antiplasmodial activity against Plasmodium berghei ANKA infected in NMRI mouse assessed as reduction in parasitemia at 1 mg/kg, po QD for 4 days; type: functional; design: scale not given: the % may be the effect or the level left; conditions: time 4 day; summary of the method: as §2
[14] = test system: Plasmodium berghei; assay: Antiplasmodial activity against Plasmodium berghei ANKA infected in NMRI mouse assessed as survival days at 1 mg/kg, po QD for 4 days; type: functional; conditions: time 4 day
[15] = Clearance in Sprague-Dawley rat blood at 1 mg/kg, iv administered as bolus dose by UPLC-MS/MS analysis; type: ADME, organism-based
Summary of the method: (§3)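 Male Sprague Dawley rats (n=3/route) received an iv bolus solution at 1 mg free base/kg (5 mL/kg; 5% DMSO in saline). Blood sampled from 5 min to 30 or 48 h post-dose, mixed with two volumes water, frozen, then analysed by UPLC-MS/MS. Parameters derived from the blood concentration-time curve.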

[16] = Volume of distribution at steady state in Sprague-Dawley rat at 1 mg/kg, iv administered as bolus dose by UPLC-MS/MS analysis; type: ADME, organism-based; conditions: Sprague-Dawley, in vivo, read-out: Vdss; summary of the method: as §3
[17] = Half-life in Sprague-Dawley rat at 1 mg/kg, iv administered as bolus dose by UPLC-MS/MS analysis; type: ADME, organism-based; conditions: Sprague-Dawley, in vivo; summary of the method: as §3
[18] = Cmax in Sprague-Dawley rat at 3 mg/kg, po administered via gavage by UPLC-MS/MS analysis; type: ADME, organism-based; design: route oral, dose 3 mg/kg; conditions: in vivo
Summary of the method: (§4)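 Oral gavage solution, 3 mg free base/kg (10 mL/kg; 0.5% w/v HPMC, 0.4% v/v Tween 80, 0.5% v/v benzyl alcohol), given to male Sprague Dawley rats (n=3). Blood taken at 5, 15, 30 min and 1, 2, 4, 6, 8, 24, 30 h, mixed with two volumes water, analysed by UPLC-MS/MS.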

[19] = Tmax in Sprague-Dawley rat at 3 mg/kg, po administered via gavage by UPLC-MS/MS analysis; type: ADME, organism-based; conditions: in vivo; summary of the method: as §4
[20] = AUC in Sprague-Dawley rat at 3 mg/kg, po administered via gavage by UPLC-MS/MS analysis; type: ADME, organism-based; design: dose 3 mg/kg; conditions: in vivo; summary of the method: as §4
[21] = Oral bioavailability in Sprague-Dawley rat at 3 mg/kg administered via gavage by UPLC-MS/MS analysis; type: ADME, organism-based; conditions: in vivo; summary of the method: as §4

## O=C(NCCN1CCC1)c1cc(-c2ccc(CN3CCOCC3)cc2)nc2ccc(F)cc12
[1]
  pEC50: 8.40
[2]
  CLH: 0.5 mL/min/g
[3]
  solubility kinetic: 71 µM (≈ 31.8 µg/mL)
[4]
  Papp at 5 h, 10 µM: 7.5 ×10⁻⁶ cm/s
[5]
  Activity: 99.1%
[6]
  Survival: 20.3 days
[7]
  Activity: 99.2%
[8]
  Survival: 9.3 days
[9]
  pEC50: 4.39

## O=C(NCCN1CCCC1)c1cc(-c2ccc(CN3CCOCC3)cc2F)nc2ccc(F)cc12
[1]
  pEC50: 8.70
[10]
  pEC50: 4.39
[2]
  CLH: < 0.5 mL/min/g
[3]
  solubility kinetic: 208 µM (≈ 100 µg/mL)
[4]
  Papp at 5 h, 10 µM: 13.2 ×10⁻⁶ cm/s
[11]
  CLH: < 0.5 mL/min/g
[12]
  CLH: 1.5 mL/min/g
[13]
  Activity: 99.9%
[14]
  Survival: 14 days
[15]
  clearance: 32 mL/min/kg
[16]
  Vd: 10 L/kg
[17]
  half-life: 4 h
[18]
  Cmax: 29 ng/mL
[19]
  Tmax: 8 h
[20]
  AUC: 507 ng·h/mL
[21]
  bioavailability: 33%
